Results: ChEMBL document CHEMBL1125363, “Novel piperidine sigma receptor ligands as potential antipsychotic drugs” (J Med Chem, 1992)

What was measured:
[1] = target: Serotonin 2 (5-HT2) receptor (Mus musculus, UniProt Q02152+P34968+P35363); test: In vitro binding affinity for serotonin 5-hydroxytryptamine (5-HT) 2 receptors; format: protein assay
Mus musculus = species: Mus musculus; test: Oral potency tested by using anti-mescaline test; format: functional
Method in brief: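 Mice; mescaline was given to evoke hallucinogen-type behaviour, and the test compound was dosed orally to antagonise it. Potency is the ED50 in mg/kg po. Some ED50s are the average of three measurements.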

[2] = target: Sigma non-opioid intracellular receptor 1 (Mus musculus, UniProt O55242); test: In vitro binding affinity for the mouse sigma opioid receptor
D(2) dopamine receptor = D(2) dopamine receptor (Mus musculus, UniProt P61168); test: In vitro binding affinity towards dopamine receptor D2
Sequence of D(2) dopamine receptor (P61168 whole entry): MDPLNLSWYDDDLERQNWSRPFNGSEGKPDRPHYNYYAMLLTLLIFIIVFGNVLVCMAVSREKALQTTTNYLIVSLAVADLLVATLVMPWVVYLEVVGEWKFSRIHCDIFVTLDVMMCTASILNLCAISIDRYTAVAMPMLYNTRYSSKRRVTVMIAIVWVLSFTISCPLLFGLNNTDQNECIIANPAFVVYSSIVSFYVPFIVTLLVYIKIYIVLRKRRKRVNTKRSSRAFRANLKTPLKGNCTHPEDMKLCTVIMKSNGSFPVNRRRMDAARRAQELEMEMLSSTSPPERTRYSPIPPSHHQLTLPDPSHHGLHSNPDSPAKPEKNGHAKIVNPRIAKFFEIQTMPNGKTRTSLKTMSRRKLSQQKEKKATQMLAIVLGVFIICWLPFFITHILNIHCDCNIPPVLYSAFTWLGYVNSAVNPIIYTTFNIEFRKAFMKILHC

Sequence of Sigma non-opioid intracellular receptor 1 (O55242 whole entry): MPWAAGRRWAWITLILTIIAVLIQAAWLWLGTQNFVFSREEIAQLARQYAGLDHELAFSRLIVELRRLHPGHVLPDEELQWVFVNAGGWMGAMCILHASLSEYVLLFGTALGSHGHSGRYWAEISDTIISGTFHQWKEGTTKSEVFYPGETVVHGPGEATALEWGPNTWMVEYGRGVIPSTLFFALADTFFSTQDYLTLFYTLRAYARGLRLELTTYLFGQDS

Structure (SMILES) | Ki [1] [nM] | Ki [2] [nM] | IC50 (D(2) dopamine receptor) [nM] | ED50 (Mus musculus) [mg/kg]
O.O=C(CC1CCN(Cc2ccccc2)CC1)c1ccc(C(F)(F)F)cc1 | > 1000 | 10 | 4670 | > 10
Fc1ccc(OCC2CCN(Cc3ccncc3)CC2)cc1.O | 31 | 7 | 2750 | 1.1
O.OC(CC1CCN(CCc2ccccc2)CC1)c1ccc(F)cc1 (stereo unspecified) | 101 | 7 | 806 | < 10
OC(Cc1ccc(F)cc1)C1CCN(CCCCc2ccccc2)CC1 (stereo unspecified) | 65 | 11 | 900 | 18
CC(O)c1ccc(OCC2CCN(CC3CC3)CC2)cc1 (stereo unspecified) | – | 98 | > 10000 | –
O=C(CC1CCCN(CC2CC2)C1)c1ccc(F)cc1 (stereo unspecified) | – | 17 | 185 | 1.3
CSc1ccc(C(=O)CC2CCN(Cc3ccccc3)CC2)cc1 | 208 | 8 | 715 | > 30
Fc1ccc(COCC2CCN(CCc3ccccc3)CC2)cc1.O=C(O)/C=C\C(=O)O | 24 | 4 | 560 | 15
COc1ccc(OCC2CCN(Cc3ccccc3)CC2)cc1 | 55 | 3 | > 10000 | > 30
OC(CC1CCN(CCC2CC2)CC1)c1ccc(F)cc1 (stereo unspecified) | – | 155 | > 10000 | –
O.OC(CC1CCN(Cc2ccccc2)CC1)c1ccc2ccccc2c1 (stereo unspecified) | > 100 | 31 | 3330 | > 10
O.c1ccc2c(OCC3CCN(CC4CC4)CC3)ccnc2c1 | > 100 | 50 | 4850 | 19.2
O=C(CC1CCN(Cc2ccc(C(F)(F)F)cc2)CC1)c1ccc(F)cc1 | 6 | 3 | 195 | 1.8
c1cc(OCC2CCN(CC3CC3)CC2)ccn1 | – | 175 | > 10000 | –
c1ccc(OCC2CCN(CC3CC3)CC2)cc1 | 53 | 7 | 3170 | 30
C[S+]([O-])c1ccc(C(=O)CC2CCN(Cc3ccccc3)CC2)cc1.O (stereo unspecified) | 204 | 53 | > 10000 | > 30
COc1ccc(CN2CCC(COc3ccc(F)cc3)CC2)cc1.O.O=C(O)/C=C\C(=O)O | – | 30 | 1340 | 6.5
O.O=C(CC1CCN(Cc2ccccc2)CC1)c1ccc(O)cc1 | > 1000 | 18 | 1340 | > 30
O=C(CC1CCN(Cc2ccccc2)CC1)c1ccc(-c2ccccc2)cc1 | > 100 | 33 | 3010 | 30
[O-][S+](CC1CCN(CCC2CC2)CC1)c1ccc(F)cc1 (stereo unspecified) | – | 310 | > 10000 | –
Cl.Fc1ccc(OCC2CCN(CC3CC3)CC2)cc1F | 41 | 2 | 2840 | 4.5
Cl.O=[N+]([O-])c1ccc(OCC2CCN(Cc3ccccc3)CC2)cc1 | 272 | 5 | 4390 | 14
Cl.Fc1ccc(OCCC2CCN(Cc3ccccc3)CC2)cc1.O | < 100 | 4 | 114 | 16
COc1cc(OCC2CCN(CC3CC3)CC2)cc(OC)c1OC.Cl | 8706 | 50 | > 10000 | > 30
Br.CN(C)c1ccc(C(=O)CC2CCN(CC3CC3)CC2)cc1.O | 559 | 33 | > 10000 | 30
Cl.Clc1ccc(OCC2CCN(CC3CC3)CC2)cc1Cl | 87 | 8 | 1650 | 3.3
Cl.Oc1ccc(CN2CCC(COCc3ccc(F)cc3)CC2)cc1 | 500 | 7 | 3130 | > 10
Cl.OC(Cc1ccccc1)C1CCN(Cc2ccccc2)CC1 (stereo unspecified) | 1603 | 18 | 8300 | < 10
Fc1ccc(COCC2CCN(CCCc3ccccc3)CC2)cc1 | – | 304 | > 10000 | –
CCNc1ccc(OCC2CCN(CC3CC3)CC2)cc1.Cl.O | > 10000 | 33 | > 10000 | > 30

Second part, led by results:

Ki [1] [nM] | Ki [2] [nM] | IC50 (D(2) dopamine receptor) [nM] | Structure (SMILES) | ED50 (Mus musculus) [mg/kg]
313 | 4 | 6070 | COc1ccc(C(=O)CC2CCN(Cc3ccccc3)CC2)cc1 | > 30
– | 218 | 7220 | COc1ccc(-c2ccc(OCC3CCN(CC4CC4)CC3)cc2)cc1 | –
438 | 31 | > 10000 | O.O=C(CC1CCN(Cc2ccccc2)CC1)c1ccc(CO)cc1 | > 30
17 | 40 | – | O=C(CCCN1CCC(C(=O)Cc2ccc(F)cc2)CC1)c1ccc(F)cc1 | 1.9
– | 37 | 3340 | O=C(CC1CCCCN1Cc1ccccc1)c1ccc(F)cc1.O=C(O)/C=C\C(=O)O (stereo unspecified) | 4.3
> 100 | 10 | 7630 | CSc1ccc(C(O)CC2CCN(Cc3ccccc3)CC2)cc1 (stereo unspecified) | > 30
15 | 2 | 179 | CC1(CN2CCC(COc3ccc(F)cc3)CC2)CC1(Cl)Cl.O=C(O)/C=C/C(=O)O (stereo unspecified) | < 10
41 | 7 | 1700 | O.OC(Cc1ccc(F)cc1)C1CCN(CCCc2ccccc2)CC1 (stereo unspecified) | –
– | 14 | 34 | O=C(CC1CCCN(Cc2ccccc2)C1)c1ccc(F)cc1 (stereo unspecified) | 1.1
3.3 | 9 | 10 | O=C(CC1CCN(CCc2ccc(C(F)(F)F)cc2)CC1)c1ccc(F)cc1 | < 10
38 | 8 | 1070 | Fc1ccc(CN2CCC(COc3ccc(F)cc3)CC2)cc1 | 5.9
24 | 5 | 945 | CC1CC1CN1CCC(COc2ccc(F)cc2)CC1.O=C(O)/C=C\C(=O)O (stereo unspecified) | > 10
– | 146 | > 10000 | Nc1ccc(C(=O)CC2CCN(CC3CC3)CC2)cc1.O | 10
745 | 28 | > 10000 | O=S(=O)(CC1CCN(CCC2CC2)CC1)c1ccc(F)cc1 | 6.4
350 | 2 | 1930 | FC(F)(F)c1ccc(OCC2CCN(Cc3ccccc3)CC2)cc1 | 6
8.4 | 5 | 14 | O=C(CC1CCN(CCc2ccc(Cl)cc2)CC1)c1ccc(F)cc1 | 1.8
316 | 3 | 1100 | O=C(Cc1ccc(F)cc1)CC1CCN(Cc2ccccc2)CC1.O=C(O)/C=C\C(=O)O | > 30
10 | 7 | 57 | O=C(CC1CCN(CCc2ccc(F)cc2)CC1)c1ccc(F)cc1 | 0.13

Ki [1] [nM] | Ki [2] [nM] | IC50 (D(2) dopamine receptor) [nM] | Structure (SMILES) | ED50 (Mus musculus) [mg/kg]
584 | 24 | > 10000 | c1ccc(Oc2ccc(OCC3CCN(CC4CC4)CC3)cc2)cc1 | > 30
116 | 18 | > 10000 | CS(=O)(=O)c1ccc(C(=O)CC2CCN(Cc3ccccc3)CC2)cc1 | > 30
1323 | 11 | > 10000 | O.OC(CC1CCN(Cc2ccccc2)CC1)c1ccco1 (stereo unspecified) | > 30
> 1000 | 9 | 539 | CC(=O)c1ccc(OCC2CCN(CC3CC3)CC2)cc1 | > 30
– | > 10000 | – | CN(C)S(=O)(=O)c1ccc(OCC2CCN(CC3CC3)CC2)cc1 | –
173 | 6 | 1020 | O.c1ccc(CN2CCC(COc3ccc4ccccc4c3)CC2)cc1 | > 30
290 | 3 | 4560 | O.O=C(Cc1ccc(F)cc1)C1CCN(Cc2ccccc2)CC1.O=C(O)/C=C\C(=O)O | 18
– | 347 | 4440 | c1cnc(OCC2CCN(CC3CC3)CC2)nc1 | –
1378 | 44 | 4670 | Cl.c1ccc(OCC2CCN(CC3CC3)CC2)nc1 | > 30
32 | 4 | 111 | Cl.Clc1ccc(OCC2CCN(CC3CC3)CC2)c(Cl)c1 | 2.9
127 | 3 | 3350 | Cl.Fc1ccc(COCC2CCN(CC3CCCCC3)CC2)cc1 | > 10
> 100 | 6 | > 10000 | Cl.OC(CC1CCN(Cc2ccccc2)CC1)c1ccc(C(F)(F)F)cc1 (stereo unspecified) | > 30
< 100 | 27 | 773 | Cl.Fc1ccc(COCC2CCN(Cc3ccc(OCc4ccccc4)cc3)CC2)cc1 | < 30
114 | 7 | 1980 | CSc1ccc(OCC2CCN(CC3CC3)CC2)cc1.Cl | > 30
> 1000 | 8 | 1570 | Br.CC(C)(C)c1ccc(C(=O)CC2CCN(CC3CC3)CC2)cc1.O | > 30
> 100 | 18 | > 10000 | COc1ccc(OCC2CCN(CC3CC3)CC2)cc1.Cl.O | > 30
313 | 7 | 1980 | COC(=O)c1ccc(CN2CCC(COCc3ccc(F)cc3)CC2)cc1.Cl | > 10
